Measured values reported in ChEMBL document CHEMBL1150955, “Antimycobacterial activities of dehydrocostus lactone and its oxidation products” (1998).
Values after ≈ are worked out from the molar mass of the structure shown.

Columns and labels:
[1] = tested on: Mycobacterium tuberculosis; assay: Antimycobacterial activity against Mycobacterium tuberculosis H37Rv by radiorespirometric bioassay; type: functional
Outline: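 Radiorespirometric bioassay giving MIC against strain H37Rv, run essentially per earlier reports; M. tuberculosis experiments usually completed in 10 days.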

[2] = tested on: Mycobacterium avium; assay: Antimycobacterial activity against Mycobacterium avium by radiorespirometric bioassay; type: functional
Outline: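 MIC determined in a radiorespirometric bioassay run essentially per earlier reports; M. avium experiments usually completed within 5 days.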

C=C1CC[C@H]2C(=C)CC[C@@]3(O)C(=C)C(=O)O[C@@H]3[C@@H]12
MIC [1]: > 128 µg/mL

C=C1C(=O)O[C@@H]2[C@@H]3[C@@H](CC[C@]34CO4)[C@@]3(CC[C@@H]12)CO3
MIC [1]: 128 µg/mL (≈ 488 µM)

C=C1C(=O)O[C@@H]2[C@@H]3[C@@H](CC[C@]34CO4)C(=C)CC[C@@H]12
MIC [1]: 32 µg/mL (≈ 130 µM)

C=C1C(=O)O[C@@H]2[C@@H]3[C@@H](CC[C@@]34CO4)[C@]3(CC[C@@H]12)CO3
MIC [1]: 64 µg/mL (≈ 244 µM)

C=C1C(=O)O[C@@H]2[C@@H]3[C@@H](CC[C@]34CO4)[C@]3(CC[C@@H]12)CO3
MIC [1]: 128 µg/mL (≈ 488 µM)

C=C1CC[C@@H]2[C@H]1[C@H]1OC(=O)C(=C)[C@@H]1CC[C@]21CO1 [DEHYDROCOSTUS LACTONE,10ALPHA(14)EPOXIDE]
MIC [1]: 64 µg/mL (≈ 260 µM)

C=C1CC[C@@H]2[C@H]1[C@H]1OC(=O)C(=C)[C@@H]1CC[C@@]21CO1 [DEHYDROCOSTUS LACTONE,10BETA(14)EPOXIDE]
MIC [1]: 32 µg/mL (≈ 130 µM)

C=C1CC[C@H]2C(=C)CC[C@H]3C(=C)C(=O)O[C@@H]3[C@@H]12 [DEHYDROCOSTUSLACTONE]
MIC [1]: 2 µg/mL (≈ 8.68 µM) | MIC [2]: 16 µg/mL (≈ 69.5 µM)

C=C1[C@@H]2[C@H]3OC(=O)C(=C)[C@@H]3CCC(=C)[C@@H]2C[C@H]1O [ISOZALUZANIN C]
MIC [1]: > 128 µg/mL

C=C1C(=O)O[C@H]2[C@H]1CCC(C)=C1CC[C@@](C)(O)[C@@H]12 [MICHELIOLIDE]
MIC [1]: 50 µg/mL (≈ 201 µM)

C=C1C(=O)O[C@H]2[C@H]1[C@@H](O)[C@H](OC(=O)/C(C)=C\C)C(C)=C1C(=O)C=C(C)[C@@]12O [PUMILIN]
MIC [1]: 128 µg/mL (≈ 342 µM) | MIC [2]: 128 µg/mL (≈ 342 µM)
